According to ChEMBL document CHEMBL1121573, “2-(Aminomethyl)phenols, a new class of saluretic agents. 1. Effects of nuclear substitution” (J Med Chem, 1980):

Experiments:
Rattus norvegicus [1] = experiment: Oral diuretic activity was evaluated by measuring Na+ excretion in Rat at 9 mg/kg […] ( 0-5 hr); assay type: ADME, organism-based, Urine; set-up: dose 9 mg/kg; details: in vivo, ip
How it was run: (§1)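 Female Charles-River rats (150–170 g) were kept overnight on a sugar diet with water ad libitum. Compound was dissolved in DMF, then diluted with water containing Tween 80 (3 drops/100 mL) to a final 4% DMF, and given po in 5.0 mL. Rats were housed three per metabolism cage. Urine from 0–5 h was analysed for Na+, K+ and Cl−, with concurrent placebo controls. Values are mequiv × 100 per cage, geometric mean of three cages per dose.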

Canis familiaris [2] = experiment: Oral diuretic activity was evaluated by measuring Na+ excretion in dog at 10 mg/kg after […] ( 0-6 hr); assay type: ADME, organism-based, Canis lupus familiaris, Urine; set-up: dose 10 mg/kg; details: in vivo
How it was run: (§2)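 Dogs; spontaneous urine was pooled with bladder urine drained by catheter at the end of 6 h. Urine volume was measured, and aliquots were assayed for Na+, K+ and Cl− by standard methods. Values are geometric means, expressed as mequiv over 0–6 h.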

Canis familiaris [3] = experiment: Oral diuretic activity was evaluated by measuring Na+ excretion in dog at 1 mg/kg after ip administration ( 0-6 hr); assay type: ADME, organism-based, Canis lupus familiaris, Urine; set-up: dose 1 mg/kg, route intraperitoneal; details: in vivo
How it was run: (§3)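 Spontaneous urine was pooled with bladder urine collected by catheterization at 6 h. Volume was measured and Na+, K+ and Cl− were determined by standard methods. Values are geometric means.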

Canis familiaris [4] = experiment: Oral diuretic activity was evaluated by measuring Na+ excretion in dog at 20 mg/kg after […] ( 0-6 hr); assay type: ADME, organism-based, Canis lupus familiaris, Urine; set-up: dose 20 mg/kg; details: in vivo; how it was run: as §2
Canis familiaris [5] = experiment: Oral diuretic activity was evaluated by measuring K+ excretion in dog at 5 mg/kg after ip administration ( 0-6 hr); assay type: ADME, organism-based, Canis lupus familiaris, Urine; set-up: dose 5 mg/kg, route intraperitoneal; details: in vivo; how it was run: as §3
Rattus norvegicus [6] = experiment: Oral diuretic activity was evaluated by measuring Na+ excretion in Rat at 27 mg/kg after […] ( 0-5 hr); assay type: ADME, organism-based, Urine; set-up: dose 27 mg/kg; how it was run: as §1
Rattus norvegicus [7] = experiment: Oral diuretic activity was evaluated by measuring Na+ excretion in Rat at 81 mg/kg […] ( 0-5 hr); assay type: ADME, organism-based, Urine; set-up: dose 81 mg/kg; how it was run: as §1
Canis familiaris [8] = experiment: Oral diuretic activity was evaluated by measuring Na+ excretion in dog at 5 mg/kg after ip administration ( 0-6 hr); assay type: ADME, organism-based, Canis lupus familiaris, Urine; set-up: dose 5 mg/kg, route intraperitoneal; details: in vivo
How it was run: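 Urine collected over 0–6 h: spontaneous voids were pooled with bladder urine taken by catheterization at 6 h. Urine volume was measured, and aliquots were analysed for Na+, K+ and Cl− by standard methods. Electrolyte excretion is reported as geometric means.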

Rattus norvegicus [9] = experiment: Oral diuretic activity was evaluated by measuring K+ excretion in Rat at 3 mg/kg after […] ( 0-5 hr); assay type: ADME, organism-based, Urine; set-up: dose 3 mg/kg
How it was run: (§4)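 Female Charles-River rats (150–170 g) were kept overnight on a sugar diet with water ad libitum. Test substance was dissolved in DMF and diluted with water containing Tween 80 to a final 4% DMF vehicle, then given po in 5.0 mL. Rats were housed three per metabolism cage, and 0–5 h urine was assayed for Na⁺, K⁺ and Cl⁻ alongside concurrent placebo groups. Values are mequiv × 100 per cage, geometric means of three cages per dose.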

Rattus norvegicus [10] = experiment: Oral diuretic activity was evaluated by measuring K+ excretion in Rat at 81 mg/kg […] ( 0-5 hr); assay type: ADME, organism-based, Urine; set-up: dose 81 mg/kg; how it was run: as §4
Rattus norvegicus [11] = experiment: Oral diuretic activity was evaluated by measuring K+ excretion in Rat at 9 mg/kg […] ( 0-5 hr); assay type: ADME, organism-based, Urine; set-up: dose 9 mg/kg; how it was run: as §4
Canis familiaris [12] = experiment: Oral diuretic activity was evaluated by measuring K+ excretion in dog at 10 mg/kg after ip administration ( 0-6 hr); assay type: ADME, organism-based, Canis lupus familiaris, Urine; set-up: dose 10 mg/kg, route intraperitoneal; details: in vivo; how it was run: as §3
Canis familiaris [13] = experiment: Oral diuretic activity was evaluated by measuring K+ excretion in dog at 1 mg/kg after ip administration ( 0-6 hr); assay type: ADME, organism-based, Canis lupus familiaris, Urine; set-up: dose 1 mg/kg, route intraperitoneal; details: in vivo; how it was run: as §3
Canis familiaris [14] = experiment: Oral diuretic activity was evaluated by measuring K+ excretion in dog at 20 mg/kg after ip administration ( 0-6 hr); assay type: ADME, organism-based, Canis lupus familiaris, Urine; set-up: dose 20 mg/kg, route intraperitoneal; details: in vivo; how it was run: as §3
Rattus norvegicus [15] = experiment: Evaluated for salidiuretic activity measured as sodium ion excretion in Rat, administered orally at a dose of 50 mg/kg; assay type: functional, Urine; set-up: unit not given beside the values; details: route oral
How it was run: (§5)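 Female Charles-River rats (150–170 g), overnight on sugar diet with water ad libitum. Compound dissolved in DMF, diluted with water containing Tween 80 (final 4% DMF), given po in 5.0 mL; concurrent vehicle placebo. Three rats per metabolism cage; 0–5 h urine analysed for Na+, K+, Cl-. Values: mequiv × 100 per cage, geometric means of three cages per dose; scored 0–6 by Na+.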

[16] = Compound administered orally at a dose of 5 mg/kg was evaluated for salidiuretic activity measured as sodium ion excretion in Rat; assay type: organism-based; set-up: dose 5 mg/kg; details: Urine; how it was run: as §5
Rattus norvegicus [17] = experiment: Compound administered orally at a dose of 81 mg/kg was evaluated for salidiuretic activity measured as sodium ion excretion in Rat; assay type: ADME, organism-based, Urine; set-up: dose 81 mg/kg, route oral; unit not given beside the values; details: in vivo, po; how it was run: as §5
Canis familiaris [18] = experiment: Oral diuretic activity was evaluated by measuring Cl- excretion in dog at 5 mg/kg after […] ( 0-6 hr); assay type: ADME, organism-based, Canis lupus familiaris, Urine; set-up: dose 5 mg/kg, route intraperitoneal; details: in vivo
Rattus norvegicus [19] = experiment: Oral diuretic activity was evaluated by measuring K+ excretion in Rat at 27 mg/kg after […] ( 0-5 hr); assay type: ADME, organism-based, Urine; set-up: dose 27 mg/kg; details: in vivo; how it was run: as §4
Canis familiaris [20] = experiment: Compound administered intravenously at a dose of 5 mg/kg was evaluated for salidiuretic activity measured as sodium ion excretion in Dog; Value ranges from 800-899; assay type: ADME, organism-based, Canis lupus familiaris, Urine; set-up: dose 5 mg/kg, route intravenous; unit not given beside the values; details: in vivo, iv
How it was run: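 Conditioned female mongrel dogs, postabsorptive, water-loaded (500 mL po) 1 h before sodium pentobarbital anesthesia (30 mg/kg iv). Bladder catheter; creatinine 4 g sc; phosphate–mannitol buffer pH 7.4 infused (3.0 mL/min) throughout. […] Urine Na+ measured; response scored 0–6.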

[21] = Evaluated for salidiuretic activity measured as sodium ion excretion in Rat, administered orally at a dose of 16.5 mg/kg; assay type: organism-based; set-up: dose 16.5 mg/kg; details: Urine; how it was run: as §5
Rattus norvegicus [22] = experiment: Oral diuretic activity was evaluated by measuring Cl- excretion in Rat at 27 mg/kg after […] ( 0-5 hr); assay type: ADME, organism-based, Urine; set-up: dose 27 mg/kg, route intraperitoneal; details: in vivo
Rattus norvegicus [23] = experiment: Oral diuretic activity was evaluated by measuring Cl- excretion in Rat at 3 mg/kg after […] ( 0-5 hr); assay type: ADME, organism-based, Urine; set-up: dose 3 mg/kg, route intraperitoneal; details: in vivo
Rattus norvegicus [24] = experiment: Oral diuretic activity was evaluated by measuring Cl- excretion in Rat at 9 mg/kg […] ( 0-5 hr); assay type: ADME, organism-based, Urine; set-up: dose 9 mg/kg; details: in vivo; how it was run: as §4
Canis familiaris [25] = experiment: Oral diuretic activity was evaluated by measuring Cl- excretion in dog at 10 mg/kg after […] ( 0-6 hr); assay type: ADME, organism-based, Canis lupus familiaris, Urine; set-up: dose 10 mg/kg, route intraperitoneal; details: in vivo
Canis familiaris [26] = experiment: Oral diuretic activity was evaluated by measuring Cl- excretion in dog at 1 mg/kg after […] ( 0-6 hr); assay type: ADME, organism-based, Canis lupus familiaris, Urine; set-up: dose 1 mg/kg, route intraperitoneal; details: in vivo
Canis familiaris [27] = experiment: Oral diuretic activity was evaluated by measuring Cl- excretion in dog at 20 mg/kg after […] ( 0-6 hr); assay type: ADME, organism-based, Canis lupus familiaris, Urine; set-up: dose 20 mg/kg, route intraperitoneal; details: in vivo
Rattus norvegicus [28] = experiment: Maximum fall in mean arterial blood pressure was measured in SH rats when compound was administered at 20 mg/kg perorally; assay type: functional; details: route oral
Rattus norvegicus [29] = experiment: Oral diuretic activity was evaluated by measuring Cl- excretion in Rat at 81 mg/kg after […] ( 0-5 hr); assay type: ADME, organism-based, Urine; set-up: dose 81 mg/kg, route intraperitoneal; details: in vivo
Rattus norvegicus [30] = experiment: Oral diuretic activity was evaluated by measuring Na+ excretion in Rat at 3 mg/kg […] ( 0-5 hr); assay type: ADME, organism-based, Urine; set-up: dose 3 mg/kg; details: in vivo, ip; how it was run: as §1

## Cl.NCc1c(O)c(Cl)cc(Cl)c1Cl
Rattus norvegicus [1]
  Diuretic activity: 0.94
Canis familiaris [2]
  Diuretic activity: 20.64
Canis familiaris [3]
  Diuretic activity: 5.25
Canis familiaris [4]
  Diuretic activity: 37.25
Canis familiaris [5]
  Diuretic activity: 4.5
Rattus norvegicus [6]
  Diuretic activity: 1.89
Rattus norvegicus [7]
  Diuretic activity: 2.77
Canis familiaris [8]
  Diuretic activity: 14.75
Rattus norvegicus [9]
  Diuretic activity: 0.25
Rattus norvegicus [10]
  Diuretic activity: 0.6
Rattus norvegicus [11]
  Diuretic activity: 0.32
Canis familiaris [12]
  Diuretic activity: 5
Canis familiaris [13]
  Diuretic activity: 2.25
Canis familiaris [14]
  Diuretic activity: 8.25
Rattus norvegicus [15]
  Diuretic activity: 2.4
[16]
  Diuretic activity: 0.5
Rattus norvegicus [17]
  Diuretic activity: 2.9
Canis familiaris [18]
  Diuretic activity: 19.63
Rattus norvegicus [19]
  Diuretic activity: 0.45
Canis familiaris [20]
  Diuretic activity: 800
[21]
  Diuretic activity: 1.4
Rattus norvegicus [22]
  Diuretic activity: 2.36
Rattus norvegicus [23]
  Diuretic activity: 0.46
Rattus norvegicus [24]
  Diuretic activity: 1.19
Canis familiaris [25]
  Diuretic activity: 27.27
Canis familiaris [26]
  Diuretic activity: 6.5
Canis familiaris [27]
  Diuretic activity: 50.25
Rattus norvegicus [28]
  MAP: 18 mmHg
Rattus norvegicus [29]
  Diuretic activity: 3.47
Rattus norvegicus [30]
  Diuretic activity: 0.41
